In brackets after ≈: the same amount, converted by molar mass.
What was measured:
Format in all cases: functional
Candida tropicalis = assay: Antifungal activity against Candida tropicalis Berkout KCCM 50662 after 1 day by two fold broth dilution method; conditions: Berkout KCCM 50662, 24 h
In short: (§1)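 Yeasts were tested by twofold broth dilution in modified Sabouraud dextrose broth with about 1 × 10⁵ cells/mL inoculum. Final compound concentrations ran from […]. Incubation was at 37 °C with the MIC read after 1 day. Fluconazole and 5-fluorocytosine were the standard comparators.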

Cryptococcus neoformans = assay: Antifungal activity against Cryptococcus neoformans KCCM 50564 after 1 day by two fold broth dilution method; conditions: KCCM 50564, 24 h; in short: as §1
Candida albicans = assay: Antifungal activity against Candida albicans Berkout KCCM 50235 after 1 day by two fold broth dilution method; conditions: Berkout KCCM 50235, 24 h; in short: as §1
Aspergillus flavus = assay: Antifungal activity against Aspergillus flavus KCCM 11899 after 2 days by two fold broth dilution method; conditions: KCCM 11899, 48 h
In short: (§2)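 Twofold broth dilution in modified Sabouraud dextrose broth, inoculum about 1 × 10⁵ cells/mL. Compounds were tested at final concentrations of […]. Plates were incubated at 37 °C and the MIC was read after 2 days. Fluconazole and 5-fluorocytosine served as reference agents.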

Aspergillus niger = assay: Antifungal activity against Aspergillus niger KCTC 1231 after 2 days by two fold broth dilution method; conditions: KCTC 1231, 48 h; in short: as §2
Pichia kudriavzevii = assay: Antifungal activity against Candida krusei Berkout KCCM 11655 after 1 day by two fold broth dilution method; conditions: Berkout KCCM 11655, 24 h; in short: as §1

| SMILES | MIC (Candida tropicalis) | MIC (Cryptococcus neoformans) | MIC (Candida albicans) | MIC (Aspergillus flavus) | MIC (Aspergillus niger) | MIC (Pichia kudriavzevii) |
| --- | --- | --- | --- | --- | --- | --- |
| COC(=O)c1c(C)nc(C)c2c1C(=O)C(Cl)=C(Nc1ccc(Cl)cc1)C2=O | 6.3 µg/mL (≈ 15.5 µM) | 12.5 µg/mL (≈ 30.8 µM) | 1.6 µg/mL (≈ 3.95 µM) | 1.6 µg/mL (≈ 3.95 µM) | 3.2 µg/mL (≈ 7.9 µM) | 12.5 µg/mL (≈ 30.8 µM) |
| Nc1nc(=O)[nH]cc1F [FLUCYTOSINE] | 3.2 µg/mL (≈ 24.8 µM) | 12.5 µg/mL (≈ 96.8 µM) | 3.2 µg/mL (≈ 24.8 µM) | 6.3 µg/mL (≈ 48.8 µM) | 6.3 µg/mL (≈ 48.8 µM) | 6.3 µg/mL (≈ 48.8 µM) |
| COC(=O)c1c(C)nc(C)c2c1C(=O)C=C(Sc1ccc(O)cc1)C2=O | 25 µg/mL (≈ 67.7 µM) | 3.2 µg/mL (≈ 8.66 µM) | 25 µg/mL (≈ 67.7 µM) | 6.3 µg/mL (≈ 17.1 µM) | 6.3 µg/mL (≈ 17.1 µM) | 6.3 µg/mL (≈ 17.1 µM) |
| COC(=O)c1c(C)nc(C)c2c1C(=O)C=C(Sc1ccc(C)c(C)c1)C2=O | 12.5 µg/mL (≈ 32.8 µM) | 6.3 µg/mL (≈ 16.5 µM) | 25 µg/mL (≈ 65.5 µM) | 6.3 µg/mL (≈ 16.5 µM) | 6.3 µg/mL (≈ 16.5 µM) | 12.5 µg/mL (≈ 32.8 µM) |
| COC(=O)c1c(C)nc(C)c2c1C(=O)C=C(Nc1ccc(Br)cc1)C2=O | 12.5 µg/mL (≈ 30.1 µM) | 12.5 µg/mL (≈ 30.1 µM) | 12.5 µg/mL (≈ 30.1 µM) | 12.5 µg/mL (≈ 30.1 µM) | 6.3 µg/mL (≈ 15.2 µM) | 12.5 µg/mL (≈ 30.1 µM) |
| COC(=O)c1c(C)nc(C)c2c1C(=O)C(Br)=C(Nc1ccc(Cl)cc1)C2=O | 6.3 µg/mL (≈ 14 µM) | 12.5 µg/mL (≈ 27.8 µM) | 25 µg/mL (≈ 55.6 µM) | 12.5 µg/mL (≈ 27.8 µM) | 12.5 µg/mL (≈ 27.8 µM) | 25 µg/mL (≈ 55.6 µM) |
| COC(=O)c1c(C)nc(C)c2c1C(=O)C=C(Nc1ccc(C)cc1)C2=O | 25 µg/mL (≈ 71.4 µM) | 12.5 µg/mL (≈ 35.7 µM) | 25 µg/mL (≈ 71.4 µM) | 25 µg/mL (≈ 71.4 µM) | 25 µg/mL (≈ 71.4 µM) | 25 µg/mL (≈ 71.4 µM) |
| COC(=O)c1c(C)nc(C)c2c1C(=O)C(Br)=C(Nc1ccc(F)cc1)C2=O | 6.3 µg/mL (≈ 14.5 µM) | 6.3 µg/mL (≈ 14.5 µM) | 6.3 µg/mL (≈ 14.5 µM) | 12.5 µg/mL (≈ 28.9 µM) | 6.3 µg/mL (≈ 14.5 µM) | 12.5 µg/mL (≈ 28.9 µM) |
| COC(=O)c1c(C)nc(C)c2c1C(=O)C(Br)=C(Nc1ccc(F)c(F)c1)C2=O | 1.6 µg/mL (≈ 3.55 µM) | 12.5 µg/mL (≈ 27.7 µM) | 6.3 µg/mL (≈ 14 µM) | 12.5 µg/mL (≈ 27.7 µM) | 6.3 µg/mL (≈ 14 µM) | 25 µg/mL (≈ 55.4 µM) |
| COC(=O)c1c(C)nc(C)c2c1C(=O)C(Br)=C(Nc1ccc(OC)cc1)C2=O | 12.5 µg/mL (≈ 28.1 µM) | 1.6 µg/mL (≈ 3.59 µM) | 0.8 µg/mL (≈ 1.8 µM) | 12.5 µg/mL (≈ 28.1 µM) | 1.6 µg/mL (≈ 3.59 µM) | 1.6 µg/mL (≈ 3.59 µM) |
| OC(Cn1cncn1)(Cn1cncn1)c1ccc(F)cc1F [FLUCONAZOLE] | 6.3 µg/mL (≈ 20.6 µM) | 6.3 µg/mL (≈ 20.6 µM) | 50 µg/mL (≈ 163 µM) | 25 µg/mL (≈ 81.6 µM) | 25 µg/mL (≈ 81.6 µM) | 25 µg/mL (≈ 81.6 µM) |
| COC(=O)c1c(C)nc(C)c2c1C(=O)C(Cl)=C(Nc1ccc(I)cc1)C2=O | 6.3 µg/mL (≈ 12.7 µM) | 3.2 µg/mL (≈ 6.44 µM) | 6.3 µg/mL (≈ 12.7 µM) | 25 µg/mL (≈ 50.3 µM) | 1.6 µg/mL (≈ 3.22 µM) | 12.5 µg/mL (≈ 25.2 µM) |
| COC(=O)c1c(C)nc(C)c2c1C(=O)C=C(Sc1ccc(C)cc1)C2=O | 6.3 µg/mL (≈ 17.1 µM) | 1.6 µg/mL (≈ 4.35 µM) | 6.3 µg/mL (≈ 17.1 µM) | 3.2 µg/mL (≈ 8.71 µM) | 6.3 µg/mL (≈ 17.1 µM) | 12.5 µg/mL (≈ 34 µM) |
| COC(=O)c1c(C)nc(C)c2c1C(=O)C(Cl)=C(Nc1ccc(C)cc1)C2=O | 0.8 µg/mL (≈ 2.08 µM) | 6.3 µg/mL (≈ 16.4 µM) | 1.6 µg/mL (≈ 4.16 µM) | 25 µg/mL (≈ 65 µM) | 1.6 µg/mL (≈ 4.16 µM) | 3.2 µg/mL (≈ 8.32 µM) |
| COC(=O)c1c(C)nc(C)c2c1C(=O)C(Cl)=C(Nc1ccc(OC)cc1)C2=O | 12.5 µg/mL (≈ 31.2 µM) | 3.2 µg/mL (≈ 7.98 µM) | 1.6 µg/mL (≈ 3.99 µM) | 6.3 µg/mL (≈ 15.7 µM) | 3.2 µg/mL (≈ 7.98 µM) | 12.5 µg/mL (≈ 31.2 µM) |
| COC(=O)c1c(C)nc(C)c2c1C(=O)C(Cl)=C(Nc1ccc(F)cc1)C2=O | 1.6 µg/mL (≈ 4.12 µM) | 6.3 µg/mL (≈ 16.2 µM) | 1.6 µg/mL (≈ 4.12 µM) | 6.3 µg/mL (≈ 16.2 µM) | 1.6 µg/mL (≈ 4.12 µM) | 6.3 µg/mL (≈ 16.2 µM) |
| COC(=O)c1c(C)nc(C)c2c1C(=O)C(Br)=C(Nc1ccc(C)cc1)C2=O | 1.6 µg/mL (≈ 3.73 µM) | 6.3 µg/mL (≈ 14.7 µM) | 6.3 µg/mL (≈ 14.7 µM) | 25 µg/mL (≈ 58.2 µM) | 6.3 µg/mL (≈ 14.7 µM) | 6.3 µg/mL (≈ 14.7 µM) |
| COC(=O)c1c(C)nc(C)c2c1C(=O)C=C(Nc1ccc(I)cc1)C2=O | 12.5 µg/mL (≈ 27 µM) | 6.3 µg/mL (≈ 13.6 µM) | 12.5 µg/mL (≈ 27 µM) | 12.5 µg/mL (≈ 27 µM) | 12.5 µg/mL (≈ 27 µM) | 12.5 µg/mL (≈ 27 µM) |
| COC(=O)c1c(C)nc(C)c2c1C(=O)C(Cl)=C(Nc1ccc(C#N)cc1)C2=O | 12.5 µg/mL (≈ 31.6 µM) | 1.6 µg/mL (≈ 4.04 µM) | 1.6 µg/mL (≈ 4.04 µM) | 6.3 µg/mL (≈ 15.9 µM) | 6.3 µg/mL (≈ 15.9 µM) | 12.5 µg/mL (≈ 31.6 µM) |
| COC(=O)c1c(C)nc(C)c2c1C(=O)C(Cl)=C(Nc1ccc(Br)cc1)C2=O | 12.5 µg/mL (≈ 27.8 µM) | 3.2 µg/mL (≈ 7.12 µM) | 1.6 µg/mL (≈ 3.56 µM) | 6.3 µg/mL (≈ 14 µM) | 1.6 µg/mL (≈ 3.56 µM) | 6.3 µg/mL (≈ 14 µM) |
| CC(=O)c1cc(O)ccc1O | 50 µg/mL (≈ 329 µM) | 50 µg/mL (≈ 329 µM) | 50 µg/mL (≈ 329 µM) | 100 µg/mL (≈ 657 µM) | > 100 µg/mL | 100 µg/mL (≈ 657 µM) |
| COC(=O)c1c(C)nc(C)c2c1C(=O)C(Cl)=C(Nc1ccc(F)c(F)c1)C2=O | 25 µg/mL (≈ 61.5 µM) | 12.5 µg/mL (≈ 30.7 µM) | 1.6 µg/mL (≈ 3.93 µM) | 6.3 µg/mL (≈ 15.5 µM) | 1.6 µg/mL (≈ 3.93 µM) | 6.3 µg/mL (≈ 15.5 µM) |
| COC(=O)c1c(C)nc(C)c2c1C(=O)C=CC2=O | 12.5 µg/mL (≈ 51 µM) | 50 µg/mL (≈ 204 µM) | 25 µg/mL (≈ 102 µM) | 50 µg/mL (≈ 204 µM) | > 100 µg/mL | 50 µg/mL (≈ 204 µM) |
| COC(=O)c1c(C)nc(C)c2c1C(=O)C(Br)=C(Nc1ccc(Br)cc1)C2=O | 1.6 µg/mL (≈ 3.24 µM) | 12.5 µg/mL (≈ 25.3 µM) | 1.6 µg/mL (≈ 3.24 µM) | 3.2 µg/mL (≈ 6.48 µM) | 1.6 µg/mL (≈ 3.24 µM) | 12.5 µg/mL (≈ 25.3 µM) |
